Measurements taken from ChEMBL document CHEMBL4359831, “Chemoproteomics of an Indole-Based Quinone Epoxide Identifies Druggable Vulnerabilities in Vancomycin-Resistant Staphylococcus aureus” (J Med Chem, 2019).
≈ marks a conversion by molar mass, not a printed value. Calls of active or inactive are those of the source. The rule behind the calls is not given here.

Legend:
Staphylococcus aureus [1] = assay: Antibacterial activity against vancomycin-resistant Staphylococcus aureus SA-HIP-15178 after 16 to 18 hrs by CLSI M07-A10 protocol based dilution method; assay type: functional
[2] = Cytotoxicity against African green monkey Vero cells after 72 hrs by MTT assay; assay type: cell-based; details: chlorocebus sabaeus
Klebsiella pneumoniae = assay: Antibacterial activity against Klebsiella pneumoniae ATCC BAA-1705 after 16 to 18 hrs by CLSI M07-A10 protocol based dilution method; assay type: functional
[3] = L-cysteine reactivity in pH 7.4 phosphate buffer assessed as compound remaining at 100 uM incubated for 1 hr by HPLC analysis
Pseudomonas aeruginosa = assay: Antibacterial activity against Pseudomonas aeruginosa ATCC 27853 after 16 to 18 hrs by CLSI M07-A10 protocol based dilution method; assay type: functional
Staphylococcus aureus [4] = assay: Antibacterial activity against vancomycin-resistant Staphylococcus aureus HIP14300 after 16 to 18 hrs by CLSI M07-A10 protocol based dilution method; assay type: functional
Enterococcus faecalis = assay: Antibacterial activity against Enterococcus faecalis B3119 after 16 to 18 hrs by CLSI M07-A10 protocol based dilution method; assay type: functional
Staphylococcus aureus [5] = assay: Antibacterial activity against vancomycin-resistant Staphylococcus aureus AIS100050 after 16 to 18 hrs by CLSI M07-A10 protocol based dilution method; assay type: functional
Staphylococcus aureus [6] = assay: Binding affinity to Staphylococcus aureus ATCC 29213 Thioredoxin at 10 uM in presence of 9-(Pent-4-yn-1-yl)-1a,10a-dihydro-2H-oxireno[2',3':4,5]-benzo[1,2-a]carbazole-2,10(9H)-dione after 1 hr by biotin-azide fluorescence dependent LC-MS/MS-based ABPP assay
Summary of the method: (§1)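 Competitive LC–MS/MS ABPP on S. aureus soluble proteome. Pretreatment 1 h with DMSO, compound (10 μM), comparator (10 μM) or iodoacetamide (10 mM). Chase with alkyne probe (10 μM, 1 h), then Cu-catalysed click with biotin-azide and LC–MS/MS. Targets were proteins at ratio ≤0.1 versus DMSO in the compound and IAM groups and ~1 in the comparator group.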

Erythrocyte = assay: Toxicity in human erythrocytes assessed as induction of hemolysis at 100 ug/ml incubated under shaking condition for 1 hr by spectrophotometric method; assay type: cell-based
[7] = target: T1, 2-dehydropantoate 2-reductase (Staphylococcus aureus) (UniProt A0A0J9X283); assay: Binding affinity to Staphylococcus aureus ATCC 29213 2-dehydropantoate 2-reductase at 10 uM in presence of 9-(Pent-4-yn-1-yl)-1a,10a-dihydro-2H-oxireno[2',3':4,5]-benzo[1,2-a]carbazole-2,10(9H)-dione after 1 hr by biotin-azide fluorescence dependent LC-MS/MS-based ABPP assay; summary of the method: as §1
T1 sequence (whole entry): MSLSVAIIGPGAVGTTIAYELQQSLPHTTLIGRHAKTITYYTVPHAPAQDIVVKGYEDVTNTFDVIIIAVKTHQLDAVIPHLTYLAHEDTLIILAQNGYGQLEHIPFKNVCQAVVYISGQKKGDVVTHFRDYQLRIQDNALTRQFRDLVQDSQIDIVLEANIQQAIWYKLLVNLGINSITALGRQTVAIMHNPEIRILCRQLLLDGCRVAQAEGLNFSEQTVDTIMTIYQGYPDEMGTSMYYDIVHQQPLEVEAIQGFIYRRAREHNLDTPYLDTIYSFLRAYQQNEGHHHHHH

Staphylococcus aureus [8] = assay: Binding affinity to Staphylococcus aureus ATCC 29213 Hydroxyethylthiazole kinase at 10 uM in presence of 9-(Pent-4-yn-1-yl)-1a,10a-dihydro-2H-oxireno[2',3':4,5]-benzo[1,2-a]carbazole-2,10(9H)-dione after 1 hr by biotin-azide fluorescence dependent LC-MS/MS-based ABPP assay; summary of the method: as §1
Staphylococcus aureus [9] = assay: Bactericidal activity against vancomycin-resistant Staphylococcus aureus HIP11714 at 10 times MIC measured up to 24 hrs by time kill assay; assay type: functional, organism-based
Staphylococcus aureus [10] = assay: Binding affinity to Staphylococcus aureus ATCC 29213 HxlR family transcriptional regulator at 10 uM in presence of 9-(Pent-4-yn-1-yl)-1a,10a-dihydro-2H-oxireno[2',3':4,5]-benzo[1,2-a]carbazole-2,10(9H)-dione after 1 hr by biotin-azide fluorescence dependent LC-MS/MS-based ABPP assay; summary of the method: as §1
Escherichia coli = assay: Antibacterial activity against Escherichia coli ATCC 25922 after 16 to 18 hrs by CLSI M07-A10 protocol based dilution method; assay type: functional
Staphylococcus aureus [11] = assay: Antibacterial activity against vancomycin-resistant Staphylococcus aureus 1002434 after 16 to 18 hrs by CLSI M07-A10 protocol based dilution method; assay type: functional
Staphylococcus aureus [12] = assay: Binding affinity to Staphylococcus aureus ATCC 29213 Heme peroxidase at 10 uM in presence of 9-(Pent-4-yn-1-yl)-1a,10a-dihydro-2H-oxireno[2',3':4,5]-benzo[1,2-a]carbazole-2,10(9H)-dione after 1 hr by biotin-azide fluorescence dependent LC-MS/MS-based ABPP assay; summary of the method: as §1
Staphylococcus aureus [13] = assay: Binding affinity to Staphylococcus aureus ATCC 29213 MEP-cytidylyltransferase at 10 uM in presence of 9-(Pent-4-yn-1-yl)-1a,10a-dihydro-2H-oxireno[2',3':4,5]-benzo[1,2-a]carbazole-2,10(9H)-dione after 1 hr by biotin-azide fluorescence dependent LC-MS/MS-based ABPP assay; summary of the method: as §1
Staphylococcus aureus [14] = assay: Binding affinity to Staphylococcus aureus ATCC 29213 Transcriptional regulator at 10 uM in presence of 9-(Pent-4-yn-1-yl)-1a,10a-dihydro-2H-oxireno[2',3':4,5]-benzo[1,2-a]carbazole-2,10(9H)-dione after 1 hr by biotin-azide fluorescence dependent LC-MS/MS-based ABPP assay; summary of the method: as §1
[15] = Chemical reactivity assessed as thiolated-adduct formation at 25 uM using 4-nitrobenzyl thiol after 1 hr by HPLC analysis; assay type: physicochemical
Acinetobacter baumannii = assay: Antibacterial activity against Acinetobacter baumannii BAA-1605 after 16 to 18 hrs by CLSI M07-A10 protocol based dilution method; assay type: functional
Staphylococcus aureus [16] = assay: Binding affinity to Staphylococcus aureus ATCC 29213 MarR family transcriptional regulator at 10 uM in presence of 9-(Pent-4-yn-1-yl)-1a,10a-dihydro-2H-oxireno[2',3':4,5]-benzo[1,2-a]carbazole-2,10(9H)-dione after 1 hr by biotin-azide fluorescence dependent LC-MS/MS-based ABPP assay; summary of the method: as §1
[17] = Selectivity index, ratio of CC50 for African green monkey Vero cells to MIC90 for Staphylococcus aureus ATCC 29213; assay type: toxicity; details: read-out: Selectivity Index
Staphylococcus aureus [18] = assay: Antibacterial activity against vancomycin-resistant Staphylococcus aureus SA-HIP-14300 after 16 to 18 hrs by CLSI M07-A10 protocol based dilution method; assay type: functional
Staphylococcus aureus [19] = assay: Antibacterial activity against vancomycin-resistant Staphylococcus aureus SA-71080 after 16 to 18 hrs by CLSI M07-A10 protocol based dilution method; assay type: functional
Staphylococcus aureus [20] = assay: Binding affinity to Staphylococcus aureus ATCC 29213 DNA polymerase III subunit beta at 10 uM in presence of 9-(Pent-4-yn-1-yl)-1a,10a-dihydro-2H-oxireno[2',3':4,5]-benzo[1,2-a]carbazole-2,10(9H)-dione after 1 hr by biotin-azide fluorescence dependent LC-MS/MS-based ABPP assay; summary of the method: as §1

In the case of CC(C)n1c2ccccc2c2ccc3c(c21)C(=O)C1OC1C3=O (stereo unspecified), the MIC (Staphylococcus aureus [1]) is reported as 0.5 µg/mL (≈ 1.64 µM), the CC50 at 72 h [2] is reported as > 25 µg/mL and the MIC (Klebsiella pneumoniae) is reported as 64 µg/mL (≈ 210 µM). For the same compound, the Activity [3] was 34%, the MIC (Pseudomonas aeruginosa) was 64 µg/mL (≈ 210 µM) and the MIC (Staphylococcus aureus [4]) was 0.5 µg/mL (≈ 1.64 µM). For the same compound, the MIC (Enterococcus faecalis) was 64 µg/mL (≈ 210 µM), the MIC (Staphylococcus aureus [5]) was 0.5 µg/mL (≈ 1.64 µM) and the Activity (Staphylococcus aureus [6]) was “Active”. The Activity (Erythrocyte) was “Non-Toxic”, the Activity [7] was “Active” and the Activity (Staphylococcus aureus [8]) was “Active”. The Activity (Staphylococcus aureus [9]) was “Active”, the Activity (Staphylococcus aureus [10]) was “Active” and the MIC (Escherichia coli) was 64 µg/mL (≈ 210 µM). The MIC (Staphylococcus aureus [11]) was 0.5 µg/mL (≈ 1.64 µM), the Activity (Staphylococcus aureus [12]) was “Active” and the Activity (Staphylococcus aureus [13]) was “Active”. For the same compound, the Activity (Staphylococcus aureus [14]) was “Active”, the Activity [15] was “Active” and the MIC (Acinetobacter baumannii) was 64 µg/mL (≈ 210 µM). The Activity (Staphylococcus aureus [16]) was “Active”, the selectivity ratio [17] was > 200 and the MIC (Staphylococcus aureus [18]) was 0.5 µg/mL (≈ 1.64 µM). The MIC (Staphylococcus aureus [19]) was 0.5 µg/mL (≈ 1.64 µM) and the Activity (Staphylococcus aureus [20]) was “Active”.
